# OX1R antag-1: OX1R (human) antagonism. O43613. OX1R-expressing cells, FRET antagonist read-out. inhibition, % at 6.6 µM. actives 1.8% (n = 330,000). AID 485270; in the data active means inhibition mostly above about 38%, no sharp cut-off; inactive means mostly below about 40%
# CHO parental Ca: counter-screen: ATP calcium response change in parental CHO cells; actives 0.63% (n = 330,000); inhibition, % at 5.6 µM; parental CHO-K1, ATP-induced calcium, Fluo-8 fluorescence; AID 463079;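 active means inhibition above that plate's mean sample inhibition plus 3 SD, cut at about 26% in these data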
#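 Assay system – parental CHO cells · Reagent – ATP stimulus · Detection – intracellular calcium via Fluo-8 no-wash fluorescent dye · Evaluation – percent inhibition of ATP-evoked calcium rise, normalized to controls · Controls – ATP wells versus no-ATP DMSO wells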
# TAAR1 antag: antagonists of human TAAR1. Q96RJ0. CHO RD-HGA16 TAAR1, Fluo-8 calcium fluorescence, antagonist. inhibition, % at 3 µM. actives 1.5% (n = 360,000);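 active means inhibition above a per-plate cutoff, the mean inhibition of test compounds on that plate plus 3 SD, cut at about 49% in these data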
# Target sequence (Q96RJ0 whole entry, looked up): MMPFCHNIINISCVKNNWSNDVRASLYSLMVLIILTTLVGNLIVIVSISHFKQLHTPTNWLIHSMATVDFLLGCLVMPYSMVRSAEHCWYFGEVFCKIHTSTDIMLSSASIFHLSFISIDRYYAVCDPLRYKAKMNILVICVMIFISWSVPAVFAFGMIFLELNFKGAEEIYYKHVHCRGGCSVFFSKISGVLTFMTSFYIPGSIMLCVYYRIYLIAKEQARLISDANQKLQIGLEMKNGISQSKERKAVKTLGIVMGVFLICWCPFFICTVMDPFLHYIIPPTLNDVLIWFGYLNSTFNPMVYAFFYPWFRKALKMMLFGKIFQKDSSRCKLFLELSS
#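 Test system: CHO RD-HGA16 cells bearing hTAAR1 | Reagent: β-PEA, EC80 | Compound dosing: 3 µM, single point | Schedule: Dye loading 75 min at 37 °C, then 30 min room temperature | Signal: Calcium fluorescence with Fluo-8 | Evaluation: Percent inhibition of PEA-evoked calcium signal, max/basal emission ratio | Control set: DMSO-only wells and EC80 β-PEA-stimulated wells | Repeats: Singlicate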
# GPR7 antag: blocks human GPR7 receptor signaling | P48145 | GPR7-expressing cells, fluorescence antagonist assay | inhibition, % at 4.4 µM | actives 1.1% (n = 290,000) | AID 1861; in the data active means inhibition above about 16%, passing the limit was not always enough;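 further: cells stimulated with the agonist NPW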
# Target sequence (P48145 whole entry, looked up): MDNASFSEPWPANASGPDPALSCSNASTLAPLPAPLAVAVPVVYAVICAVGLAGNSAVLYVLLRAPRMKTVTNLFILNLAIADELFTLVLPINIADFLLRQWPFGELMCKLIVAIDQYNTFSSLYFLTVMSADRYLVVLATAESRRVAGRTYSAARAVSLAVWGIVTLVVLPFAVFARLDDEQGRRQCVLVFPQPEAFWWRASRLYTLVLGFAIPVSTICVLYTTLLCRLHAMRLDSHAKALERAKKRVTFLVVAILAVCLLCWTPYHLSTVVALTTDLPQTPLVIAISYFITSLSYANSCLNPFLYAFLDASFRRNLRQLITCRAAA
# OX1R antag-2: blocks the human orexin 1 receptor; actives 0.43% (n = 330,000); inhibition, % at 5 µM; AID 434989; O43613; CHO/OX1R cells, Fluo-8 calcium fluorescence, orexin A;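 active means inhibition above its plate's threshold, mean inhibition of all tested compounds on the plate plus 3 SD, cut at about 37% in these data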
# TAAR1 agonist: human TAAR1 agonism; CHO RD-HGA16 TAAR1, Fluo-8 calcium fluorescence; vehicle wells 0%, saturating PEA agonist 100%; activation, % at 3 µM; actives 0.99% (n = 360,000); AID 624467;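 active means activation above the mean activation of all test compounds in the run plus 3 SD, cut at about 38% in these data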
#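 System: CHO-derived RD-HGA16 cells with stable Gα16 and human TAAR1. Times: 17-24 h plating, Fluo-8 75 min 37 °C, 30 min RT. Measured by: calcium-sensitive Fluo-8 signal, excitation 470-495, emission 515-575 nm. Read-out basis: % activation relative to PEA EC100 response. Control set: DMSO and PEA EC100. Repeats: no replicates (n 1).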
# A number is an active result; . = inactive; / = not tested or not shown. Rows were chosen to be rich in hits. Some 4.6% of all compounds tested hit in one or more screens of this group.
SMILES,OX1R antag-1,CHO parental Ca,TAAR1 antag,GPR7 antag,OX1R antag-2,TAAR1 agonist
COc1ccccc1C(=O)Nc1ccc(OC(C)C(=O)N2CCOCC2)cc1 (centres undefined),.,.,.,/,.,.
COc1ccccc1NNC(=O)c1cc(C(C)(C)C)nn1Cc1ccccc1,.,.,49,.,.,.
Cc1c([N+](=O)[O-])c(C/C=N/O)nn1C,/,/,.,.,/,.
O=C(COC(=O)c1ccccc1NC(=O)c1ccco1)Nc1ccc2c(c1)OCO2,71.9,.,.,.,.,.
O=C(NCCN1C(=O)S/C(=C\c2ccccc2F)C1=O)C1CC(=O)N(Cc2ccccc2)C1 (centres undefined),.,.,54,/,.,.
COc1ccc(CNC(=O)Cn2c(=O)n(CC(=O)N3CCCCC3)c(=O)c3sccc32)cc1,.,.,.,.,.,.
Oc1ccc(N=Nc2ccc3c(c2)OCCO3)c2ncccc12,.,50.8,79.1,.,50.5,.
COC(=O)C1=C(C)N(Cc2ccccc2)C(=S)N[C@H]1c1cccc(C(F)(F)F)c1,.,.,56,/,.,.
COc1cc(OC)c(N(C)S(=O)(=O)c2cccc(C(=O)NC(C)C3CC4CCC3C4)c2)cc1Cl (centres undefined),.,.,.,.,.,.
Cc1noc(C)c1NC(=O)N(C)C[C@H]1Oc2ccc(NC(=O)Cc3ccccc3)cc2C(=O)N([C@H](C)CO)C[C@@H]1C,.,.,.,/,.,.
CCCN(CC(=O)Nc1cc(Cl)ccc1Cl)C(=O)/C=C/c1cc(OC)ccc1OC,43,.,.,/,.,.
O=c1ccn([C@@H]2O[C@H](CNS(=O)(=O)C3CC3)[C@@H](O)[C@H]2O)c(=O)[nH]1,/,/,.,/,/,.
O=C(COC(=O)c1ccc2ncsc2c1)Nc1ccc(OC(F)(F)F)cc1,.,.,.,/,37.2,.
C/C(=N\Nc1cc(C)nc(-c2ccccc2O)n1)c1ccccc1,.,.,.,.,.,.
CCOC(=O)c1sc(NC(=O)Nc2ccc(Cl)cc2)nc1C,.,42.9,.,.,.,.
O=C(COC(=O)CCc1c[nH]c2ccccc12)NCCc1ccccc1,.,.,.,/,.,.
O=C(Nc1cccc(C(=O)O)c1)/C(=C/c1cccc([N+](=O)[O-])c1)NC(=O)c1cccc(Br)c1,.,.,.,/,.,.
Cc1ccc(S(=O)(=O)CC(N)=O)cc1,.,69.6,.,.,.,.
Cc1ccc(COn2c(-c3ccc(Cl)cc3)nc3ccc([N+](=O)[O-])cc32)cc1,.,.,.,.,.,.
O=C(C(=O)N(Cc1ccccc1)Cc1ccccc1)c1c(-c2ccccc2)[nH]c2ccccc12,/,/,74.9,/,/,.
CC(C)c1nnc(NC(=O)C2c3ccccc3Oc3ccccc32)s1,.,.,.,.,.,42
O=C(CSc1cccc2cccnc12)Nc1ccc(S(=O)(=O)N2CCOCC2)cc1,.,38.4,.,.,.,.
O=C(COC(=O)[C@H](Cc1ccccc1)N1C(=O)c2ccccc2C1=O)Nc1ccc2c(c1)OCO2,.,.,56.5,.,.,.
CN(C(=O)CSc1nnnn1-c1ccccc1)C1CCS(=O)(=O)C1 (centres undefined),.,.,.,19.0,.,.
COc1ccccc1C(=O)Nc1nc(-c2ccc3c(c2)OCCO3)cs1,46.8,.,.,.,.,.
SMILES,OX1R antag-1,CHO parental Ca,TAAR1 antag,GPR7 antag,OX1R antag-2,TAAR1 agonist
O=C(Oc1cccc(Nc2ncnc3ccccc23)c1)c1ccccc1Cl,95,71,74,.,53,.
CN(c1ccc(C(=O)NCCc2ccccc2)cc1)S(C)(=O)=O,.,.,.,.,.,40
O=C1C=C(c2ccc(C(=O)O)cc2)C[C@@H](c2ccc3c(c2)OCO3)C1,.,.,.,/,.,.
CN(C)CCCN(C(=O)c1ccc(C(=O)c2ccccc2)cc1)c1nc2ccc(F)cc2s1,.,.,.,.,.,.
CC(=O)c1cc2c(cc1NC(=O)CSc1ccc(S(=O)(=O)N(C)C)cn1)OCO2,.,.,.,/,.,.
C/C(=N\OCC(=O)Nc1ccc(F)c(F)c1F)c1cc2ccccc2o1,65,.,.,.,.,.
CCOC(=O)N(C)[C@H]1C[C@H]2c3[nH]c4c(-c5ccccc5)cccc4c3CCN2C(=O)[C@H]1[C@H](C)O,/,/,.,/,/,.
O=c1c2ccccc2[nH]c(=S)n1C1CCCCC1,.,.,.,.,.,40.4
Cc1ccc(C)c2[nH]c(=O)c(C(c3nnnn3Cc3ccccc3)N3CCc4ccccc4C3)cc12 (centres undefined),.,.,.,.,.,49
COc1ccc(N2CCN(C(=O)c3ccc(CS(=O)(=O)c4ccc(OC)cc4)o3)CC2)cc1,.,.,.,.,.,.
Cn1nnnc1NCc1cccc(Cl)c1,.,.,.,.,.,.
CCCNC(=O)/C(=C/c1cn(S(=O)(=O)N(C)C)c2ccccc12)NC(=O)c1ccc(OC)cc1,.,.,.,.,.,.
CCc1ccc(NC(=O)CCC(=O)c2ccc(C)cc2)cc1,.,31,.,.,.,.
O=C(CSc1nnc(C2COc3ccccc3O2)o1)N1CCN(c2ccccc2)CC1 (centres undefined),.,.,.,.,.,.
Brc1ccc(C2=Nn3cnnc3SC2)cc1,.,.,.,.,.,.
O=[N+]([O-])c1ccc(NCCCNS(=O)(=O)c2ccc(Cl)cc2)c(Cl)c1,.,.,.,54.1,.,.
CN1CCN(C2=Cc3ccccc3Sc3cc(F)ccc32)CC1,.,.,.,.,.,.
Cc1csc(NC(=O)CS(=O)(=O)c2ccccc2)n1,.,.,.,.,.,.
COc1ccc(C(=O)CSc2nnc(NC(=O)C3CC(=O)N(c4ccccc4C)C3)s2)cc1 (centres undefined),.,.,52.8,.,.,.
CCOc1ccc(/C=C/C(=O)c2ccccc2)cc1,.,.,.,.,.,.
Cc1ccc(-n2c(C)nnc2SC(C)C(=O)N2CCCC2)cc1 (centres undefined),.,.,.,.,.,.
N/C(=N\c1nc2ccccc2o1)NC(=O)/C=C/c1ccccc1,40,.,.,.,.,.
CCCCn1c(=O)[nH]c(=O)c2c1ncn2Cc1ccco1,.,.,/,.,.,/
CC(=NNC(=O)Cn1ccc(C(F)(F)F)n1)c1ccc(-n2ccnc2)cc1,.,.,.,/,.,.
COCC(C)n1c(SCC(=O)N(C)C2CCS(=O)(=O)C2)nc2ccccc2c1=O (centres undefined),.,.,.,.,.,.
CCOC(=O)C1CCCN(C(=O)COc2ccccc2O)C1 (centres undefined),.,.,.,.,.,43.2
COc1cc2c(cc1NC(=O)COc1ccccc1OC)oc1ccccc12,.,.,.,.,.,.
COc1cc(/C=N/NS(=O)(=O)c2ccc(C)c([N+](=O)[O-])c2)ccc1O,.,.,.,.,.,.
